# core dimer inh: blocks dimerization of HCV core protein. TR-FRET GST/Flag-core106 dimerization, 1536-well. inhibition, % at 5 µM. 300,000 tested, 0.33% active. AID 1899;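 active = inhibition above the mean of all tested compounds plus 3 SD, set per screening campaign, cut at about 45% in these data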
#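 Material: Tagged HCV core106 pair (GST and Flag) | Amount: GST-core106 13.5 nM, Flag-core106 17 nM | Medium: KF-containing HEPES buffer, pH 7.45, DTT, CHAPS, BSA | Reagent: Eu donor and XL665 acceptor anti-tag antibodies | Schedule: 4 h at 22.5 °C | Technique: Time-resolved FRET, ex 340 nm, em 617 and 671 nm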
# IMP-1 inhibitor: blocks Pseudomonas aeruginosa IMP-1 metallo-beta-lactamase; inhibition, % at 5.6 µM; AID 1556; purified IMP-1, nitrocefin hydrolysis, epi-absorbance fluorescence; 290,000 tested, 0.45% active;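 active = inhibition above the mean plus 3 SD of all compounds in the same screening run, cut at about 4.5% in these data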;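 also: 0% = IMP-1 with DMSO and 100% = DMSO wells lacking enzyme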
#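 System – purified recombinant IMP-1 beta-lactamase · Input – IMP-1 dispensed at 0.2 nM · Timing – 15 min preincubation plus 25 min reaction at 25 °C · Signal – Epi-absorbance fluorescence, 480 nm excitation, 530 nm emission · Measure – percent IMP-1 inhibition derived from blank-referenced optical density · Controls – Enzyme-plus-DMSO low control, enzyme-free DMSO high control · Replication – singlicate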
# NadD block: blocks S. aureus nicotinate mononucleotide adenylyltransferase. purified NadD enzyme, colorimetric absorbance read-out. inhibition, % at 20 µM. 360,000 tested, 0.78% active. AID 602399; in the data active = inhibition above about 26%
# VIM-2 inhibitor: inhibitors of Pseudomonas aeruginosa VIM-2 metallo-beta-lactamase. purified VIM-2, nitrocefin hydrolysis, epi-absorbance fluorescence. inhibition, % at 5.6 µM. 290,000 tested, 0.89% active;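 active = inhibition above the mean of all tested compounds plus 3 SD, cutoff set per screening run, cut at about 7.5% in these data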;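 also: red hydrolysis product quenches plate fluorescence so inhibitors raise well fluorescence; 0% = enzyme with DMSO and 100% = DMSO without enzyme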
# NadD conf: NadD (S. aureus) inhibition, single concentration confirmation | shares compounds with NadD block | purified S. aureus NadD, colorimetric enzyme assay | inhibition, % at 20 µM | 2,000 tested, 13% active; in the data active = inhibition mostly above about 42%, no sharp cut-off; inactive = mostly below about 42%
# * marks the source's active call; other numbers are inactive results; . = no result given. Compounds with a hit are over-represented: about 1.9% of the library has one in this group of screens.
SMILES,core dimer inh,IMP-1 inhibitor,NadD block,VIM-2 inhibitor,NadD conf
COc1ccc(Cc2c(-c3ccco3)nc3ccc(Br)cn23)c(C)c1,.,.,59*,.,3
COc1ccc(Cl)cc1C(=O)NNC(=S)NC(=O)c1cc(-c2ccc(Cl)cc2)nc2ccccc12,3,-3,72*,-3,18
COc1cccc(-c2cc3nc(-c4ccccc4)cc(N4CCN(C(=O)c5ccoc5)CC4)n3n2)c1,.,.,20,.,.
COCCCN1CC(=O)N2Cc3[nH]c4ccccc4c3C[C@H]2C1=O,-6,-1,-2,-2,.
C#CCNC(=O)C[C@@H]1C[C@@]2(C(=O)OC)CCCCC=C2N(Cc2ccco2)C1=O,.,.,5,.,.
O=C1NC[C@H](Cc2ccc(O)cc2)N(C[C@@H]2CCCN2C[C@H](Cc2ccccc2)N2C[C@H](Cc3ccc(O)cc3)N(CC3CCCCCC3)C(=O)C2=O)C1=O,.,.,39*,.,46
COc1cc(/C=C2\N=C(c3ccccc3)OC2=O)ccc1OC(C)=O,-6,0,2,3,.
Cc1cccc(N2CC(C(=O)Nc3nnc(SCCC4OCCO4)s3)CC2=O)c1 (stereo not drawn),17,-2,41*,-5,19
Cc1ccc(-c2nc3ccccc3[nH]2)cc1NC(=O)c1ccc2c(c1)OCO2,3,-2,2,0,.
Cc1[nH]c2ccccc2c1/C=C/c1nc2ccccc2c(=O)n1-c1ccc([N+](=O)[O-])cc1,23,-4,34*,-2,7
CN(c1ccccc1)S(=O)(=O)c1ccc(NC(=S)NC(=O)c2ccccc2)cc1,18,-6,-6,-6,.
O=Cc1ccc(-c2ccccc2C(=O)O)o1,-3,-3,0,-4,.
O=C(C[C@H]1C[C@H](C(=O)N2CCOCC2)[C@@]2(CCC3CCCC3)c3[nH]c4cc(-c5ccco5)ccc4c3CCN2C1=O)NCCC1=CCCCC1,.,.,29*,.,13
Cn1c(=O)c2[nH]c(NN=Cc3cccc(Br)c3)nc2n(C)c1=O,.,.,-9,.,.
NC(Cc1ccc(C(F)(F)F)cc1)c1csc(NC(=O)Nc2ccccc2Oc2ccccc2)n1 (stereo not drawn),.,.,34*,.,9
CCCCOc1ccccc1NC(=O)CC1Nc2ccccc2NC1=O (stereo not drawn),7,.,31*,.,34
N#Cc1c(N(CCO)CCO)nc(N)c2c(N)nc3c(c12)CC(=O)N3CC1CCCO1 (stereo not drawn),-1,0,-18,0,.
COc1ccc(Oc2nnnn2-c2ccccc2)cc1,-1,3,1,-3,.
Cc1ccc(-c2nn(-c3ccccc3)cc2/C=N/n2c(-c3ccncc3)n[nH]c2=S)cc1,17,-5,39*,-3,3
CC(=O)Nc1cccc(NC(=O)Cc2cccs2)c1,23,-3,5,-3,.
CCc1cccc2c(/C=N/NC(=O)c3cccc(S(=O)(=O)Nc4ccccc4Cl)c3)c[nH]c12,3,-3,32*,-2,52*
CCOc1ccc(C2OCCC(C)O2)cc1OC (stereo not drawn),.,.,1,.,.
Cc1c(C(=O)O)cccc1-c1ccc(/C=N/n2cnnc2)o1,-9,-3,0,-1,.
O=C(NCc1ccccc1Br)c1cccs1,.,.,-7,.,.
C[C@]12c3[nH]c4cc(-c5ccco5)ccc4c3CCN1C(=O)[C@@H](CC(=O)NCC13CC4CC(CC(C4)C1)C3)C[C@@H]2C(=O)N1CCCCC1,.,.,50*,.,13
SMILES,core dimer inh,IMP-1 inhibitor,NadD block,VIM-2 inhibitor,NadD conf
Cc1cc(C(=O)C(C)OC(=O)c2ccc(NC(=O)CC#N)cc2)c(C)n1-c1ccc(OC(F)F)cc1 (stereo not drawn),.,.,28,.,.
COc1cccc(C2C(C#N)=C(N)OC3=C2C(=O)CC(c2ccco2)C3)c1OCc1ccc(F)cc1 (stereo not drawn),57*,3,31*,1,16
N#CC1=C(S)N=C(N)C(c2nc(-c3ccccc3)cs2)C12CCCCC2 (stereo not drawn),17,-1,52*,-2,75*
COc1ccc(-c2cc(=O)oc3cc(OCC(C)=O)ccc23)cc1,1,-2,-7,3,.
O=C(N/N=C/c1ccccc1Cl)c1nc2ccc([N+](=O)[O-])cc2c(=O)[nH]1,14,-1,36*,-4,42
CCN(Cc1cc2cc(OC)ccc2[nH]c1=O)C(=O)Cc1ccc(OC)cc1,5,-2,4,0,.
Cc1ccc(-c2nc3ccc(Br)cn3c2Cc2cccc(F)c2)cc1,.,.,31*,.,6
CCOC(=O)c1cnc(-n2nc(C)cc2C)nc1NNc1nc(-c2ccccc2)cc(-c2ccccc2)n1,34,-3,35*,-5,4
CC1CCc2c(sc(NC(=O)COC(=O)c3ccc(NC(=O)CC#N)cc3)c2C#N)C1 (stereo not drawn),18,.,36*,.,17
CCOC(=O)C1=CN(Cc2cccc(F)c2)S(=O)(=O)N(C)C1CCc1ccccc1 (stereo not drawn),.,.,1,.,.
N#CC1=C(N)OC2=C(C(=O)CC(c3ccco3)C2)C1c1ccc(OCc2c(F)cccc2Cl)cc1 (stereo not drawn),36,1,34*,1,20
Nc1nonc1-c1nc2ccccc2n1CC(=O)N/N=C\c1ccc(-c2ccc(Cl)cc2)o1,84*,-1,42*,1,9
N#CC1=C(S)N=C(N)C(c2nc(-c3ccccc3)cs2)C12CCCC2 (stereo not drawn),-6,-7,52*,-3,73*
CCc1cc(=O)oc2cc(OCC(=O)NCc3ccccn3)ccc12,-4,-2,2,1,.
COc1cc(NC(=O)NS(=O)(=O)c2ccc(C)cc2)cc(OC)c1,0,-3,4,-2,.
O=C(C1CCCN(c2ncnc3c2nc2n3CCCCC2)C1)N1CCN(c2ccccc2F)CC1 (stereo not drawn),8,-1,0,2,.
COc1ccc(/C=N/Nc2nc(-c3cccc(S(=O)(=O)N4CCCC4)c3)cs2)c(OC)c1,28,-2,37*,0,21
CC(C)c1ccc2oc(-c3ccc(NC(=O)c4ncn[nH]4)cc3)nc2c1,9,-3,39*,-3,9
NNC(=O)Cn1c(-c2nonc2N)nc2ccccc21,-3,-2,8,-4,.
O=C(CN1C(=O)NC2(CCCc3ccccc32)C1=O)c1ccc(F)c(F)c1 (stereo not drawn),.,.,-1,.,.
CCCCC1=CC2=CC(=O)C(C)(OC(=O)CCC(=O)OC)C(=O)C2=CO1 (stereo not drawn),11,.,.,.,.
COc1ccc(NS(=O)(=O)c2ccc(NS(=O)(=O)c3cccc(C(=O)O)c3)cc2)cc1,11,-1,-3,-3,.
C/C(=C\c1ccc2c(c1)OCO2)C(=O)c1c(C)cc(C)[nH]c1=O,-4,-3,-2,-1,.
COCc1nc2c([nH]1)c(=O)n(C)c(=O)n2CC(C)C,2,.,-5,.,.
Cc1ccc(Cc2c(-c3ccco3)nc3ccc(Br)cn23)cc1,.,.,30*,.,18
Cc1ccc(C2C(C#N)=C(N)Oc3cc(N)ccc32)cc1 (stereo not drawn),1,1,2,-1,.
COc1ccc(NC(=O)CN(C)C(=O)Cc2ccc(-c3ccccc3)cc2)cc1,.,.,2,.,.

# Compound activity deposited in PubChem by several laboratories.
